Pf Dd2 inh = inhibitors of Plasmodium falciparum Dd2 growth | P. falciparum Dd2 growth, SYBR Green, 72 h; stronger effect = lower value | activity change, % at 10 µM | 2.3% of 94,000 active | AID 1159554; in the data active = activity change below about -80%
Tcruzi prolif = inhibitors of T. cruzi proliferation; inhibition, % at 8.34 µM; T. cruzi beta-gal in NIH3T3, GalScreen luminescence, 90 h; 5.9% of 77,000 active;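 active = mean inhibition above about 93%, with at least 55% of replicates each passing it, limit read from the data, passing the limit was not always enough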
GASC1 inh = KDM4C (human) demethylase inhibition. Q9H3R0. inhibition, % at 12.5 µM. GST-KDM4C 2-372, H3K9me3 peptide, LANCE TR-FRET. 0.15% of 96,000 active;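 active = mean replicate inhibition above about 25%, with at least 55% of replicates also reaching it, limit read from the data, passing the limit was not always enough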
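Test system: N-terminal GST-fused human GASC-1 (KDM4C) fragment, residues 2-372; quantity: GASC-1 enzyme at 10 nM final in reaction; dosing: single dose; schedule: 30 min demethylation and 1 h detection at room temperature; signal: LANCE TR-FRET, excitation 340 nm, emissions 618 and 671 nm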
IDH1 mut inh = inhibitors of human IDH1 R132H | AID 624101 | IDH1 R132H reductase, diaphorase/resazurin fluorescence, 60 min | 0.18% of 70,000 active | inhibition, % at 10 µM | O75874; in the data active = inhibition above about 34%;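 note: 0% = DMSO and 100% = no enzyme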
Target sequence (O75874 whole entry R132H): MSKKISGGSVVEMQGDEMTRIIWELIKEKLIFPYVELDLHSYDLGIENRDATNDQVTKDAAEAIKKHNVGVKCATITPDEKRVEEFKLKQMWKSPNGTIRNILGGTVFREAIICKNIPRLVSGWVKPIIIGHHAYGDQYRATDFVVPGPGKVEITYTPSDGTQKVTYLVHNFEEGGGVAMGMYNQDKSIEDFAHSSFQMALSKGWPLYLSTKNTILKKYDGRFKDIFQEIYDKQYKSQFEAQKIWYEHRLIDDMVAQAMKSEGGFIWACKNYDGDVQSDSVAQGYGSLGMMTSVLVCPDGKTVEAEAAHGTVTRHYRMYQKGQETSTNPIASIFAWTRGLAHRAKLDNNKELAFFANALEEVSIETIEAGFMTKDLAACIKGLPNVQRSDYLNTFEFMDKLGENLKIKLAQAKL
* = called active by the depositor; ! = not confirmed by another sample. Hits are enriched below; roughly 5.9% of the tested compounds scored in any of these assays.

Results for COc1cccc(-c2ccc3c(c2)[C@@H]2[C@@H](CCN2S(=O)(=O)c2ccc(F)cc2)[C@@H](CO)N3C)c1 ?
Pf Dd2 inh: -20.5; Tcruzi prolif: 79.7; GASC1 inh: -1.8

How did CCCC(=O)N1CCC2(CC1)CN(Cc1ccccc1F)[C@@H](CO)c1c2c2ccc(OC)cc2n1C do in these assays?
Pf Dd2 inh: -82.8*; GASC1 inh: -4.3

What do the screens show for `COc1ccc(C#Cc2ccc3c(c2)[C@H]2[C@H](CCN2Cc2nccs2)[C@H](CO)N3)cc1`?
Pf Dd2 inh: -84.7*

How did C[C@H](CO)N1C[C@H](C)[C@H](CN(C)Cc2ccc(Oc3ccccc3)cc2)Oc2ccc(NS(=O)(=O)c3ccc(Cl)cc3)cc2CC1=O do in these assays?
Pf Dd2 inh: -86.8*; Tcruzi prolif: 29.4; GASC1 inh: -1.6; IDH1 mut inh: 4.6

Results for OC[C@@H]1[C@@H](c2ccc(C#CC3(O)CCCC3)cc2)[C@@H]2CN(Cc3cccnc3)CCCCN12 ?
Pf Dd2 inh: -9.1; Tcruzi prolif: 85.1; GASC1 inh: 1.3

What do the screens show for `CC(C)CC#Cc1ccc2c(c1)O[C@@H](CN(C)C(=O)Cc1ccncc1)[C@@H](C)CN([C@H](C)CO)S2(=O)=O`?
Pf Dd2 inh: inconclusive; Tcruzi prolif: 84.2; GASC1 inh: 3.0; IDH1 mut inh: 3.1

How did COc1ccc(S(=O)(=O)Nc2ccc3c(c2)C(=O)N([C@@H](C)CO)C[C@H](C)[C@H](CN(C)C(=O)Nc2ccc(C(F)(F)F)cc2)OCCCC[C@@H](C)O3)cc1 do in these assays?
Pf Dd2 inh: -84.5*; Tcruzi prolif: 59.5; GASC1 inh: 1.9

What do the screens show for `C/C=C/c1ccc2c(c1)O[C@@H](CN(C)C(=O)Nc1ccc(F)cc1)[C@@H](C)CN([C@H](C)CO)S2(=O)=O`?
Pf Dd2 inh: -15.5; Tcruzi prolif: 6.0; GASC1 inh: -1.1; IDH1 mut inh: -0.1

How did Cc1ccc(S(=O)(=O)N(C)C[C@H]2OCc3ccccc3-c3c(n(C)c4ccccc34)C(=O)N([C@H](C)CO)C[C@@H]2C)cc1 do in these assays?
Pf Dd2 inh: -87.6*; Tcruzi prolif: 76.6; GASC1 inh: -4.5

How did C[C@H]1CN([C@@H](C)CO)C(=O)c2c(c3ccccc3n2C)-c2ccccc2CO[C@H]1CN(C)S(=O)(=O)c1ccccc1 do in these assays?
Pf Dd2 inh: -84.2*; Tcruzi prolif: 64.8; GASC1 inh: -1.3

What do the screens show for `C[C@H](CO)N1C[C@H](C)[C@@H](CN(C)S(=O)(=O)c2ccc(Cl)cc2)OCc2ccccc2-c2c(n(C)c3ccccc23)C1=O`?
Pf Dd2 inh: -85.2*; Tcruzi prolif: 80.6; GASC1 inh: -1.2

What do the screens show for `CCCN(C)C[C@H]1Oc2cc(C#Cc3cccnc3)ccc2S(=O)(=O)N([C@H](C)CO)C[C@@H]1C`?
Pf Dd2 inh: -82.4*; Tcruzi prolif: 89.3; GASC1 inh: -3.3; IDH1 mut inh: -0.1

What do the screens show for `CCCN(Cc1cc2cccc(C)c2[nH]c1=O)S(=O)(=O)c1ccccc1`?
IDH1 mut inh: -0.4

Results for C[C@H](CO)N1C[C@H](C)[C@H](CN(C)C(=O)CCC(F)(F)F)OCc2cn(nn2)CCCC1=O ?
Pf Dd2 inh: 10.4; Tcruzi prolif: -4.1; GASC1 inh: 9.5

Results for COc1ccc(-c2ccc(C3[C@@H]4CN(Cc5cc(OC)cc(OC)c5)C[C@H]3N4)cc2)cc1 (stereo not given in full) ?
Pf Dd2 inh: -87.5*!; GASC1 inh: 1.3

What do the screens show for `CCOC(=O)c1c(NC(=S)Nc2nc(C)cc(C)n2)sc(C)c1-c1ccccc1`?
IDH1 mut inh: 2.2

Results for N#Cc1cccc(-c2ccc(C3[C@@H]4CN(Cc5ccccc5)C[C@H]3N4)cc2)c1 (stereo not given in full) ?
Pf Dd2 inh: -90.7*!; GASC1 inh: 1.2

What do the screens show for `O=S(=O)(Nc1cccnc1)c1cccc(S(=O)(=O)c2ccc(Cl)c(Cl)c2)c1`?
IDH1 mut inh: 46.7*

Results for COc1ccc(CN(C)C[C@H]2Oc3c(NC(=O)CCCCCC(=O)Nc4ccccc4N)cccc3C(=O)N([C@@H](C)CO)C[C@@H]2C)cc1 ?
Pf Dd2 inh: -94.4*; GASC1 inh: 8.5; IDH1 mut inh: 0.3

Results for C[C@@H]1CN([C@H](C)CO)C(=O)c2cc(C#Cc3cccc(F)c3)cnc2O[C@@H]1CN(C)C(=O)C1CCCCC1 ?
Pf Dd2 inh: -87.9*; Tcruzi prolif: 115.4; GASC1 inh: -1.4

What do the screens show for `O=C(Cn1cnc2scc(-c3cccc([N+](=O)[O-])c3)c2c1=O)Nc1ccc(Cl)cc1`?
IDH1 mut inh: 0.1

Results for N#Cc1ccc(-c2ccc([C@@H]3[C@@H]4CN(S(=O)(=O)Cc5ccccc5)C[C@H]3N4)cc2)cc1 ?
Pf Dd2 inh: -86.0*; GASC1 inh: -0.4

What do the screens show for `CC1=C(C(=O)OC(C)C)C(c2ccccc2[N+](=O)[O-])n2ncnc2N1` (stereo not given)?
IDH1 mut inh: 0.4

What do the screens show for `N#C[C@@H]1[C@H](c2ccc(C3=CCCCC3)cc2)[C@H](CO)N1C(=O)NC1CCCC1`?
Pf Dd2 inh: -82.6*; GASC1 inh: -0.7

What do the screens show for `CN(C)C(=O)c1ccc(-c2ccc3c(c2)[C@@H]2[C@@H](CCN2C(=O)Cc2ccccn2)[C@@H](CO)N3C)cc1`?
Pf Dd2 inh: -70.9; Tcruzi prolif: 92.7; GASC1 inh: 1.9

Results for CCOC(=O)c1c(NC(=O)CC2NCCNC2=O)sc2c1CCCC2 (stereo not given) ?
IDH1 mut inh: 0.5

Results for COc1ccc(NC(=O)CSc2cc(C)c3cccc(C)c3n2)cc1 ?
IDH1 mut inh: -0.7

Results for NC(=O)c1c(NC(=O)C(Cc2ccccc2)N2C(=O)c3ccccc3C2=O)sc2c1CCCC2 (stereo not given) ?
IDH1 mut inh: 0.2

What do the screens show for `C[C@@H]1CCCCO[C@@H](CN(C)Cc2ccc3c(c2)OCO3)[C@@H](C)CN([C@H](C)CO)C(=O)c2cc(NC(=O)CCCCCC(=O)Nc3ccccc3N)ccc2O1`?
Pf Dd2 inh: -84.8*; GASC1 inh: -0.1; IDH1 mut inh: 0.1

Results for O=C(Nc1ccccc1C(=O)O)c1cccc(S(=O)(=O)Nc2ccccc2F)c1 ?
IDH1 mut inh: -1.2

Bioassay records: PubChem BioAssay, Broad Institute
